To fix the notation:
B1: tRNA (parent)
chain: CUCUCGGUAGCCAAGUUGGUUUAAGGCGCAAGACUUUAAUUUAUCACUACGAAAUCUUGAGAUCGGGCGUUCGACUCGCCCCCGGGAGAUUUUUUCCUCGAGCAA

This sample holds only a part of the variants without activity.

This series covers variants of B1. The experiment in a line: nonsense suppression (GFP-seq) (ratio to wild type); higher = more function; SUP4oc tRNA, yeast GFP reporter sort-seq. An outline of the steps: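 Sorted GFP/RFP bins of yeast were each Illumina-sequenced with a phred ≥30 cutoff; the cells held a genome-integrated ochre-suppressor tRNA variant from a library with ~3% random mutations, a galactose-driven GFP ochre reporter, and RFP. Culture was in raffinose/galactose medium containing 80 mg/L adenine. Nonsense suppression, termed GFPSEQ, is the median GFP/RFP of the bins weighted by each variant's estimated cell share per bin, relative to the unmutated parent tRNA, for variants reaching ≥100 reads and ≥30 cells.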
In the case of G26C U57A A89C, the nonsense suppression is ≤ 0.026.

On to G26A C29G A30G A33G, for which the nonsense suppression is ≤ 0.026.

A24U G85A: the nonsense suppression worked out at 0.327.

With A24U G85C, the nonsense suppression is ≤ 0.026.

With A24U G85U, the nonsense suppression came to 0.0597.

G28A C75G: the nonsense suppression worked out at 1.02.

In the case of G28A A31G, the nonsense suppression was found to be 0.98.

On to A24C A54C, for which the nonsense suppression turned out to be 0.198.

A24C A54G: the nonsense suppression stood at 0.0609.

Consider C27A G78U, for which the nonsense suppression worked out at 0.0309.

For the variant A23U G65A, the nonsense suppression was ≤ 0.026.

As for C27A A30C A60G C77G C81A, the nonsense suppression is ≤ 0.026.

On to G28C U57A, for which the nonsense suppression is 0.0447.

Consider G28C U57C, for which the nonsense suppression was determined as 0.0349.

Take A24U G84C: the nonsense suppression amounted to 0.107.

Turning to A24U G84A, the nonsense suppression worked out at 0.0448.

Take C27G G32U C75A C81G G88C: the nonsense suppression was ≤ 0.026.

For A24C A60U U63A, the nonsense suppression came to 0.112.

As for A24G A54U, the nonsense suppression is 0.0262.

A24G A87G: the nonsense suppression came out at 0.0583.

As for G25A U57C, the nonsense suppression is ≤ 0.026.

In the case of A23G U63G, the nonsense suppression is ≤ 0.026.

Consider A23G U63A, for which the nonsense suppression amounted to 0.0418.

As to G28A C29U, the nonsense suppression came to 1.15.

For C27G U55A A60C, the nonsense suppression came to 0.809.

Take G26U A74C U76G: the nonsense suppression is ≤ 0.026.

With C27U C77A, the nonsense suppression is ≤ 0.026.

G25C A54U: the nonsense suppression was determined as 0.0708.

As to G26C A60C, the nonsense suppression was determined as 0.027.

Regarding A23U G65C C72A, the nonsense suppression was ≤ 0.026.

Turning to G28C G85U, the nonsense suppression turned out to be 0.208.

As for G25U G28U C29G C72G C81A, the nonsense suppression was ≤ 0.026.

A23U C34U U35G: the nonsense suppression is ≤ 0.026.

Consider C27U A62U, for which the nonsense suppression came to 0.0346.

In the case of C27U A62G, the nonsense suppression was ≤ 0.026.

On to A24C A87G, for which the nonsense suppression stood at 0.479.

For the variant A24C A87U, the nonsense suppression came to 0.0833.

A24C G28A: the nonsense suppression amounted to 0.952.

A24C G28C: the nonsense suppression was determined as 0.201.

In the case of A24U A30G, the nonsense suppression amounted to 0.148.

Take A24U A30U: the nonsense suppression was 0.0403.

For A24C G88A, the nonsense suppression worked out at 0.0453.

A24C U58C: the nonsense suppression was found to be 0.034.

For G28A U76G, the nonsense suppression was ≤ 0.026.

Regarding G28A U76C, the nonsense suppression is 1.09.

Regarding A24U A60G, the nonsense suppression worked out at 0.0422.

Turning to A24U A60U, the nonsense suppression was 0.0572.

Take G26C G67A: the nonsense suppression was ≤ 0.026.

With G26A C27G, the nonsense suppression is ≤ 0.026.

On to G26A C27A, for which the nonsense suppression was ≤ 0.026.

Regarding A23U G32U U63G C68A U70A A74C, the nonsense suppression was ≤ 0.026.

Consider G26A C77G, for which the nonsense suppression was ≤ 0.026.

As for A24G G85A, the nonsense suppression came to 0.189.

As to C27G C80U C83A, the nonsense suppression is ≤ 0.026.

On to G26C U55C, for which the nonsense suppression turned out to be 0.0525.

Take G26C U55A: the nonsense suppression was ≤ 0.026.

C27A U55C: the nonsense suppression worked out at 0.0902.

For G25U U63C C79A, the nonsense suppression is ≤ 0.026.

For the variant A24C A60C, the nonsense suppression is 0.0269.

Turning to A24C A60G, the nonsense suppression amounted to 0.258.

With A24C A60U, the nonsense suppression worked out at 1.07.

Regarding G25U G61A G67U, the nonsense suppression was ≤ 0.026.

As for C27U A30U G85C, the nonsense suppression was ≤ 0.026.

Consider A23U A62C, for which the nonsense suppression was ≤ 0.026.

For the variant C27G C81G, the nonsense suppression is ≤ 0.026.

Regarding G28A G66A, the nonsense suppression is 0.152.

For A24U G85A A87G, the nonsense suppression was determined as 0.215.

Regarding G25A G59C U63C, the nonsense suppression was ≤ 0.026.

Regarding G28C U63A, the nonsense suppression was 0.225.

As for G28C U63C, the nonsense suppression worked out at 0.114.

With A24C A74C, the nonsense suppression turned out to be 0.0915.

For the variant C27U U58A, the nonsense suppression was ≤ 0.026.

Take A24U A54U: the nonsense suppression was determined as 0.208.

Regarding A24C C75U, the nonsense suppression is 1.18.

Consider A24C C75G, for which the nonsense suppression was determined as 1.11.

G26U U70G C79U: the nonsense suppression was ≤ 0.026.

As for A24U U63C, the nonsense suppression was 0.0344.

Regarding A24U U63A, the nonsense suppression was 0.119.

Take G26C U63G: the nonsense suppression is ≤ 0.026.

As to A24U G78U, the nonsense suppression stood at 0.0565.

Take A24C G25U: the nonsense suppression is ≤ 0.026.

Turning to C27A C34G A60U C77U, the nonsense suppression was ≤ 0.026.

Take A24C C29U: the nonsense suppression turned out to be 0.751.

Consider G28C G84C, for which the nonsense suppression came out at 0.239.

Regarding G28C A60U U70C, the nonsense suppression is ≤ 0.026.

For the variant C27G G66U, the nonsense suppression was ≤ 0.026.

G25C A60G: the nonsense suppression amounted to 0.0619.

G25U C34U G59A: the nonsense suppression was 1.15.

As for A23U G28C, the nonsense suppression was ≤ 0.026.

For G25C C34A A87G, the nonsense suppression was ≤ 0.026.

On to G26U G28U, for which the nonsense suppression was ≤ 0.026.

C27U G28A: the nonsense suppression came to 0.0265.

On to G26U A33G G78C G84A, for which the nonsense suppression is ≤ 0.026.

A23G U70C: the nonsense suppression was ≤ 0.026.

With A24U A33G, the nonsense suppression was 0.117.

As to G26U G65C U71A G78U, the nonsense suppression was ≤ 0.026.

As to C27A A33C G66U, the nonsense suppression was ≤ 0.026.

On to G25A C56G C79U, for which the nonsense suppression is ≤ 0.026.

For the variant A23G G84U G86U, the nonsense suppression is ≤ 0.026.

On to A24U G61A, for which the nonsense suppression is 0.124.

As for A24U G61C, the nonsense suppression was ≤ 0.026.

With G25C, the nonsense suppression is 0.185.

In the case of A23U C29U, the nonsense suppression stood at 0.112.

In the case of A23U C29G, the nonsense suppression is ≤ 0.026.

Take A24U A87G: the nonsense suppression came to 0.147.

On to G28C C64U, for which the nonsense suppression turned out to be 0.0765.

For the variant G28C G73U, the nonsense suppression was determined as 0.0322.

Consider G28A A33U, for which the nonsense suppression is 0.0279.

As for G28A A33G, the nonsense suppression is 0.161.

With C27G C77G, the nonsense suppression was ≤ 0.026.

Regarding C27A C83G G84C, the nonsense suppression was ≤ 0.026.

As for A24G A60G, the nonsense suppression is 0.0307.

Regarding G25A C75G G78A, the nonsense suppression is ≤ 0.026.

With G25A G32U U71G, the nonsense suppression was ≤ 0.026.

Regarding G25A G73A, the nonsense suppression is 0.0508.

On to C27A U55A G85A, for which the nonsense suppression was ≤ 0.026.

Regarding G25U G61U C68U, the nonsense suppression was ≤ 0.026.

On to G28A A31G G73C, for which the nonsense suppression was ≤ 0.026.

Consider G25C C75A, for which the nonsense suppression was 0.826.

In the case of C27G G73C, the nonsense suppression is ≤ 0.026.

For G28C U55C, the nonsense suppression turned out to be 0.183.

With G28C U55G, the nonsense suppression was ≤ 0.026.

As to G26U C27G A30G U57G C64U G65C, the nonsense suppression is ≤ 0.026.

For G28A A54U, the nonsense suppression worked out at 1.1.

With G28A A54C, the nonsense suppression is 0.878.

On to G25C A89U, for which the nonsense suppression was ≤ 0.026.

Regarding A24C U76C, the nonsense suppression is 0.88.

As for G28C, the nonsense suppression is 1.17.

Regarding G28A, the nonsense suppression was 0.975.

For the variant G28A A60G, the nonsense suppression stood at 1.07.

For the variant G26C C29G, the nonsense suppression came to 0.0685.

Take G28A C81U: the nonsense suppression came to 1.2.

As to A24C G69U, the nonsense suppression is ≤ 0.026.

Consider A24C G65U, for which the nonsense suppression turned out to be 0.0266.

Consider A24C G65A, for which the nonsense suppression came out at 0.0366.

In the case of A24G C79U, the nonsense suppression came out at 0.0352.

Take A24G A31G: the nonsense suppression was found to be 0.0322.

A24C C72U G84A: the nonsense suppression was ≤ 0.026.

For the variant C27U G32C, the nonsense suppression was ≤ 0.026.

In the case of G28A G61A, the nonsense suppression is 0.8.

For the variant A24C G32U, the nonsense suppression was found to be 0.043.

In the case of C27U U63C, the nonsense suppression came out at 0.0314.

G25C G28C A62U: the nonsense suppression is ≤ 0.026.

As to C27U, the nonsense suppression was 0.183.

For the variant G28A U63A C68G U70A G85C, the nonsense suppression is ≤ 0.026.

Turning to A24G C68A C82G G84U, the nonsense suppression is ≤ 0.026.

Regarding G26C G78U C82A, the nonsense suppression is ≤ 0.026.

On to G28A A54C C68U, for which the nonsense suppression stood at 0.18.

C27G C68G G84A: the nonsense suppression is ≤ 0.026.

In the case of G26U A31C G65C, the nonsense suppression was ≤ 0.026.

Take A24C G67C G84U: the nonsense suppression was ≤ 0.026.

Turning to A24C U63A, the nonsense suppression worked out at 0.636.

On to A24C U63G, for which the nonsense suppression worked out at 0.133.

For the variant A24C U63C, the nonsense suppression was found to be 0.205.

Turning to C27A G84A G86C, the nonsense suppression was ≤ 0.026.

On to G25A G26C, for which the nonsense suppression is ≤ 0.026.

Take C27G U58A U63A: the nonsense suppression is ≤ 0.026.

On to A24C C83U, for which the nonsense suppression was determined as 0.383.

With C27U G61C, the nonsense suppression was 0.0306.

Consider A24U C75U C81U, for which the nonsense suppression is ≤ 0.026.

For A24C U55C, the nonsense suppression amounted to 0.365.

On to A24C U71C, for which the nonsense suppression stood at 0.0704.

For the variant G28A G84A, the nonsense suppression is ≤ 0.026.

Consider C27U C80U, for which the nonsense suppression was 0.0446.

For A24G G59C, the nonsense suppression was ≤ 0.026.

For the variant A24G G59A, the nonsense suppression is ≤ 0.026.

For the variant A24C C81U, the nonsense suppression was 0.2.

Values taken from the RNAGym collection of RNA variant scans (doi:10.1101/gad.245936.114).
